biological target: ALK tyrosine kinase receptor (Homo sapiens, UniProt Q9UM73); assay: Inhibition of ALK by time-resolved fluorescence assay
In short: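 Baculovirus-expressed ALK (30 ng/ml) on plates coated with GST–PLC-gamma substrate in TBS. Reaction ran 15 min at 37 °C. Europium-labeled anti-phosphotyrosine antibody was added for 1 h at 37 °C, then enhancement solution for 30 min, and TRF was read. IC50 came from a variable-slope sigmoidal fit of % inhibition vs log concentration.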

Chain of ALK tyrosine kinase receptor (Q9UM73 whole entry): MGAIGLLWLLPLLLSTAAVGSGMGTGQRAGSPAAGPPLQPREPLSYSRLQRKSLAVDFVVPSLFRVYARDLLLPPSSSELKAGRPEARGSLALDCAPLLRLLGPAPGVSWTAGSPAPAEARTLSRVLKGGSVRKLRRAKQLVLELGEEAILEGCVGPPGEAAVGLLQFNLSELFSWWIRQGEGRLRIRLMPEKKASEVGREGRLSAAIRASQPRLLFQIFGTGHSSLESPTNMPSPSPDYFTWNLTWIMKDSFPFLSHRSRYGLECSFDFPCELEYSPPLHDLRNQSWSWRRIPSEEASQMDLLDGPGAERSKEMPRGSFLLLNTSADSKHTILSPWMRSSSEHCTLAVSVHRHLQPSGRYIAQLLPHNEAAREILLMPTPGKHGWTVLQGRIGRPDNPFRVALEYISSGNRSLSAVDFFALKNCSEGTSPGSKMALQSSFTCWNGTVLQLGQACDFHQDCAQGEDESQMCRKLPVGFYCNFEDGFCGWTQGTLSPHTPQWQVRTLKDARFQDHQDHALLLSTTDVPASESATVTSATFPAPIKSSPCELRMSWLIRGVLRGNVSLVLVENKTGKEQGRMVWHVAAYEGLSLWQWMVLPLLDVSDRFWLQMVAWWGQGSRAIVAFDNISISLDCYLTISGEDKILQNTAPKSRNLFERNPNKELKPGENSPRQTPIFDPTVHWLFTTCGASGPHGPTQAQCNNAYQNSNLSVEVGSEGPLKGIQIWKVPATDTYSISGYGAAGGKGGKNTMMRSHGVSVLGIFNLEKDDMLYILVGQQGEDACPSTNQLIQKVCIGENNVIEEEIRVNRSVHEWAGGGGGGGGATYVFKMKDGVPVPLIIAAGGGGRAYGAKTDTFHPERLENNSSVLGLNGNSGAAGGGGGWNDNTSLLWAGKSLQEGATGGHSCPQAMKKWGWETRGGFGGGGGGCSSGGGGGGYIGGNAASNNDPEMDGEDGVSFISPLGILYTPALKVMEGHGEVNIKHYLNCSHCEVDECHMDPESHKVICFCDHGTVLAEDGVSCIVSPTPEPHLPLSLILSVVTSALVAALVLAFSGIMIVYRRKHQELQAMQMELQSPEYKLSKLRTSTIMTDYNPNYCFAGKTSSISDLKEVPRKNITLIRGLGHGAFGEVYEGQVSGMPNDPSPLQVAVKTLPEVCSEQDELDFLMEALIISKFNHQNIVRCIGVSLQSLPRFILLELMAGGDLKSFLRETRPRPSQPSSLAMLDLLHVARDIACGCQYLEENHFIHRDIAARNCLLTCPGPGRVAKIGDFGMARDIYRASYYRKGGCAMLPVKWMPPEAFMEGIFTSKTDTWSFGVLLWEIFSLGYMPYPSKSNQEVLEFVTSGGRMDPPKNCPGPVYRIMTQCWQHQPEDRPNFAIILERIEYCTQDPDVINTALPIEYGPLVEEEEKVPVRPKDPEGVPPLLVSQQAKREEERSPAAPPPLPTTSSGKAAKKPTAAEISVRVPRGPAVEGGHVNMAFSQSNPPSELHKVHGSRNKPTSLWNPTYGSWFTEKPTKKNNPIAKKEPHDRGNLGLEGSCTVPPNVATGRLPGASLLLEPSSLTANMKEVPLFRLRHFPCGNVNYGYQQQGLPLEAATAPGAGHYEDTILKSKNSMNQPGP

Compound | IC50 [nM]
O=C1CNc2ncc(-c3ccc(C(=O)N4CCC[C@H]4CN4CCCC4)cc3)cc2N1Cc1ccccc1 | > 10000
CCOC(=O)c1ccc(-c2cnc3c(c2)N(Cc2cc(Cl)ccc2C(F)(F)F)CCN3)cc1 | > 3000
CN1CCN(c2ccc(-c3cnc4c(c3)C(Cc3cc(F)ccc3F)CCN4)cn2)CC1 (stereo not drawn) | 1540
CN1CCN(c2ccc(-c3cnc4c(c3)C(Oc3c(F)ccc(F)c3Cl)CCN4)cn2)CC1 (stereo not drawn) | > 10000
CN1CCN(c2ccc(-c3cnc4c(c3)N(Cc3cc(Cl)ccc3Cl)CCN4C)cn2)CC1 | > 3000
CN1CCN(c2ccc(-c3cnc4c(c3)N(C(=O)Cc3cc(F)ccc3F)CCN4)cn2)CC1 | > 10000

These reach a lower IC50. Values come first.

IC50 [nM] | Compound
506 | CN1CCN(c2ccc(-c3cnc4c(c3)N(Cc3c(Cl)cccc3C(F)(F)F)CCN4)cn2)CC1
465 | CN1CCN(c2ccc(-c3cnc4c(c3)N(S(=O)(=O)c3cc(F)ccc3F)CCN4)cn2)CC1
278 | O=C1CNc2ncc(-c3ccc(C(=O)N4CCC[C@H]4CN4CCCC4)cc3)cc2N1Cc1c(Cl)cccc1Cl
256 | O=C(c1ccc(-c2cnc3c(c2)N(Cc2ccccc2)CCN3)cc1)N1CCC[C@H]1CN1CCCC1
145 | O=C1CNc2ncc(-c3ccc(C(=O)N4CCC[C@H]4CN4CCCC4)cc3)cc2N1Cc1cc(F)ccc1F
27 | O=C(c1ccc(-c2cnc3c(c2)N(Cc2c(Cl)cccc2Cl)CCN3)cc1)N1CCC[C@H]1CN1CCCC1
15 | O=C(c1ccc(-c2cnc3c(c2)N(Cc2cc(F)ccc2F)CCN3)cc1)N1CCC[C@H]1CN1CCCC1
